Converted amounts (≈) assume the structure as drawn. The source made the active and inactive calls. A value given as a limit tells only on which side of the number the result lay.

The term CC50 denotes the concentration at which the toxic effect on the cells reaches its halfway point. What is called bioavailability is the share of a dose that reaches the circulation, judged against a reference dose that is usually intravenous. The EC50 is the midpoint of the concentration-response curve. One may read the Papp as the rate of passage across a membrane or cell layer, normalised by area and donor concentration. In general, half-life refers to how long it takes for the measured level to halve. Read a low half-life as rapid decline.

One data set deals with HepG2. Put plainly: (§1) Cytotoxicity against human HepG2 cells assessed as reduction in cell viability incubated for 2 days prior to compound washout followed by compound redosing and measured after 2 days by XTT assay. Format: cell-based. The following applies: hepg2, 48 h. (In general: Tetrazolium assays rely on reduction of a dye to a coloured formazan, in cell work by metabolically active cells.)

Data set [1] deals with Hepatitis B virus. Nature of the data set: Binding affinity to HBV dimeric capsid protein C150 mutant expressed in Escherichia coli BL21 (DE3) at 20 uM by Sypro orange staining based RT-PCR analysis.
Data set [2] is described as follows: Oral bioavailability in CD-1 mouse at 10 mg/kg by LC-MS/MS analysis. The format is ADME, organism-based. Particulars: in vivo; for bioavailability: CD-1, mouse; for F: mouse. Put shortly: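 Male CD-1 mice (25–35 g), n = 4 per route; typical doses 2 mg/kg IV and 10 mg/kg PO in DPBS with up to 42% 2-hydroxypropyl-β-cyclodextrin; serial saphenous blood to 24 h (8 points); plasma by LC-MS/MS; non-compartmental analysis; F = (AUCpo/AUCiv)×(Doseiv/Dosepo).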

Data set [3] in a line: as §1. Particulars: HepG2 cells. Format: cell-based.
For data set [4], the system named is Hepatitis B virus. Put plainly: Antiviral activity against HBV infected in human HepAD38 cells assessed as reduction in total DNA production incubated for 2 days prior to compound washout followed by compound redosing and measured after 2 days by dot-blot analysis. Format: functional, organism-based. Put shortly:
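HepAD38 cells seeded at 3 × 10^4/well in tetracycline medium; next day washed twice with PBS and given tet-free complete medium with 2-fold serial dilutions, 1% final DMSO, replaced with fresh compound medium after 2 days. After 2 more days cells lysed (NP-40), DNA alkali-denatured, dot-blotted, probed with DIG-labelled HBV probe; chemiluminescence densitometry, variable-slope fit; mean ± SD of ≥2 experiments.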

A short description of data set [5]: Intrinsic clearance in mouse liver microsomes assessed as glucuronidation per mg protein at 1 uM in presence of UDPGA by LC-MS/MS analysis. Format: ADME, Microsome. Put shortly:
(§2)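 Glucuronidation: typically 1 μM compound with 0.5 mg/mL microsomal protein, alamethicin 50 μg/mg protein, 1 mM MgCl2, 5 mM UDPGA in 0.1 M potassium phosphate pH 7.4, 37 °C; timed aliquots quenched in acetonitrile; LC-MS/MS gives CLint (μl/min/mg protein); triplicate; 7-hydroxycoumarin positive control.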
(Liver microsomes are a subcellular fraction often used to study metabolism.)

The nature of data set [6]: Apparent permeability from basolateral to apical side in human Caco2 cells measured after 20 to 80 mins by LC-MS/MS analysis. Format: ADME, cell-based. The following applies: caco-2. On the technique in general: Passage across Caco-2 layers is used to estimate intestinal permeability.
Data set [7] in a line: Half life in human plasma at 1 uM by LC-MS/MS analysis. The format is ADME, cell-free.
Data set [8] is described as follows: Stability in Dulbecco's phosphate buffered saline assessed as parent compound remaining at 1 uM after 24 hrs by LC-MS/MS analysis. The format is physicochemical. Particulars: read-out: Stability. Put shortly: (§3)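 Compound, typically 1 μM final, incubated in DPBS at 37 °C in triplicate; samples at 0, 1, 3, 6, 24 h quenched with 3 volumes acetonitrile containing internal standard; parent measured by LC-MS/MS.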

Data set [9] can be described thus: Intrinsic clearance in human liver microsomes assessed as NADPH-dependent metabolism per mg protein at 1 uM in presence of NADPH by LC-MS/MS analysis. Format: ADME, Microsome.
A short description of data set [10]: Thermodynamic aqueous solubility in Dulbecco's phosphate buffered saline using solid sample incubated for 72 hrs under shaking condition by LC-MS/MS analysis. Format: physicochemical. The following applies: read-out: Therm_solubility.
Data set [11] is described as follows: Intrinsic clearance in mouse liver microsomes assessed as NADPH-dependent metabolism per mg protein at 1 uM in presence of NADPH by LC-MS/MS analysis. Format: ADME, Microsome.
The nature of data set [12]: Half life in mouse plasma at 1 uM by LC-MS/MS analysis. The format is ADME, cell-free.
Data set [13] is described as follows: Intrinsic clearance in human liver microsomes assessed as glucuronidation per mg protein at 1 uM in presence of UDPGA by LC-MS/MS analysis. Format: ADME, Microsome. The gist of the method: as §2
Data set [14] is described as follows: Protein binding in mouse plasma at 5 uM incubated for 5 hrs by LC-MS/MS-based equilibrium dialysis method. The format is ADME, cell-free. Put shortly:
(§4)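 Equilibrium dialysis in duplicate: compound spiked at 5 μM into normal human or mouse plasma, dialyzed against DPBS 5 h at 37 °C; both chambers sampled and quenched in acetonitrile with internal standard; LC-MS/MS gives percent bound.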

Data set [15] in a line: Apparent permeability from apical to basolateral side in human Caco2 cells measured after 20 to 80 mins by LC-MS/MS analysis. The format is ADME, cell-based. The following applies: caco-2.
Data set [16] in a line: Protein binding in human plasma at 5 uM incubated for 5 hrs by LC-MS/MS-based equilibrium dialysis method. Format: ADME, cell-free. The gist of the method:
as §4

The nature of data set [17]: Half life in Dulbecco's phosphate buffered saline at 1 uM by LC-MS/MS analysis. Format: physicochemical. Put shortly: as §3
The subject of data set [18] is Hepatitis B virus. Put plainly: Disruption of HBV dimeric capsid protein C150 mutant assembly expressed in Escherichia coli BL21 (DE3) assessed as increase in capsid aggregation after 1 hr by uranyl acetate staining based transmission electron microscopic analysis. The gist of the method: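 Purified C150 dimer (18 μM) in bicarbonate buffer, with compound or 1% DMSO, assembled by adding an equal volume of 100 mM HEPES pH 7.5, 1 M NaCl, 1 h at room temperature. Assemblies adsorbed to glow-discharged carbon-coated copper grids, negatively stained with 2% uranyl acetate and imaged by TEM for aggregates versus DMSO control.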

The test system of data set [19] is Hepatitis B virus. Nature of the data set: Disruption of HBV dimeric capsid protein C150 mutant assembly expressed in Escherichia coli BL21 (DE3) assessed as increase in capsid assembly at 20 uM by Sypro orange staining based RT-PCR analysis.

As for `Cc1cc(NC(=O)c2sc(N)c(C(N)=O)c2C)ccc1Br`, in the data set on HepG2, the CC50 was determined as 107 µM. Besides, the outcome in the data set with Hepatitis B virus [1] was Active. This compound also returned a bioavailability in [2] of 46%.

In the case of `Cc1c(C(=O)Nc2ccccc2)sc(N)c1C(N)=S`, in [3], the half-maximal cytotoxic concentration (CC50) at 48 h is over 100 µM. Further, in the data set with Hepatitis B virus [1], the result was Active. Also, in the data set on Hepatitis B virus [4], the EC50 is over 10 µM.

With `Cc1c(C(=O)Nc2ccc(F)c(F)c2)sc(N)c1C(N)=O`, in the data set with HepG2, the CC50 was over 100 µM. Moreover, the “intrinsic clearance (CLint)” value in [5] is 5.2 µL/min; in data set [13], under 0.1 µL/min. For the same compound, the Papp in data set [6] amounted to 27.6 ×10⁻⁶ cm/s; in data set [15], 24.8 ×10⁻⁶ cm/s. Also, the t1/2 in data set [7] and in data set [12] was over 24 h in each case. In addition, the remaining at 24 h, 1 µM in data set [8] is over 90%. Further, the Microsomal intrinsic clearance in [9] was 3.4 µL/min. Moreover, the solubility thermodynamic at 72 h in data set [10] came to 11 µM (≈ 3.42 µg/mL). Moreover, the “intrinsic clearance per mg protein” value in data set [11] is 25 µL/min. Moreover, the outcome with Hepatitis B virus [1] was Active. For the same compound, the PPB in [14] came out at 80%; in [16], 86%.

`Cc1c(C(=O)Nc2ccccc2)sc(N)c1C(N)=O`: the CC50 in the data set with HepG2 was over 100 µM. Also, the figures for the “intrinsic clearance (CLint)” value in data set [5] and in data set [13] were 4.4 µL/min and 2 µL/min, respectively. Also, the t1/2 in data set [7] and in data set [12] was over 24 h in each case. For the same compound, the remaining at 24 h, 1 µM in [8] was over 90%. The Microsomal intrinsic clearance in data set [9] is 5 µL/min. The solubility thermodynamic at 72 h in data set [10] worked out at 19 µM (≈ 5.23 µg/mL). In addition, the “intrinsic clearance per mg protein” value in data set [11] came out at 18 µL/min. Moreover, the half-life at 1 µM in data set [17] is over 24 h. For the same compound, the result with Hepatitis B virus [1] was Active. In addition, the bioavailability in [2] lay in the range of 31 to 34%. Besides, the values for the PPB in data set [14] and in [16] were 50% and 86%, respectively. In addition, the concentration for a half-maximal effect (EC50) in the data set on Hepatitis B virus [4] worked out at 3.4 µM.

In the case of `Cc1cc(NC(=O)c2sc(N)c(C(N)=O)c2C)ccc1F`, in the data set on HepG2, the 50% cytotoxic concentration (CC50) is over 100 µM. Besides, the result in the data set on Hepatitis B virus [18], in the data set on Hepatitis B virus [1] and with Hepatitis B virus [19] was Active. The “intrinsic clearance (CLint)” value in data set [5] was 5.2 µL/min; in data set [13] it was under 0.1 µL/min. The apparent permeability (Papp) in data set [6] is listed as 26.9 ×10⁻⁶ cm/s; in [15], 18.6 ×10⁻⁶ cm/s. Also, the t1/2 in data set [7] and in data set [12] was over 24 h throughout. The remaining at 24 h, 1 µM in data set [8] is over 90%. The Microsomal intrinsic clearance in data set [9] worked out at 14 µL/min. Also, the solubility thermodynamic at 72 h in [10] turned out to be 31 µM (≈ 9.53 µg/mL). In data set [11], the “intrinsic clearance per mg protein” value worked out at 92 µL/min. In addition, the F in data set [2] came out at 11%. For the same compound, the figures for the PPB in data set [14] and in data set [16] were 82% and 91%, respectively.

For `Cc1c(C(=O)Nc2ccc(F)c(Cl)c2)sc(N)c1C(N)=O`, in the data set with HepG2, the 50% cytotoxic concentration (CC50) was over 100 µM. In addition, the “intrinsic clearance (CLint)” value was 1.6 µL/min in [5] and under 0.1 µL/min in data set [13]. Besides, the t1/2 in data set [7] and in data set [12] was over 24 h each time. The remaining at 24 h, 1 µM in data set [8] was over 90%. For the same compound, the Microsomal intrinsic clearance in [9] was 7.6 µL/min. Further, the solubility thermodynamic at 72 h in data set [10] was 31 µM (≈ 10.2 µg/mL). Further, the “intrinsic clearance per mg protein” value in data set [11] was 28 µL/min. Further, the outcome in the data set with Hepatitis B virus [1] was Active. Also, the PPB amounted to 90% in data set [14] and 94% in [16]. For the same compound, the EC50 in the data set on Hepatitis B virus [4] is 0.31 µM.

Turning to `Cc1c(C(=O)Nc2ccc(F)c(C(F)F)c2)sc(N)c1C(N)=O`, the cytotoxic concentration (CC50) with HepG2 was over 100 µM. Besides, the figures for the “intrinsic clearance (CLint)” value in data set [5] and in [13] were 10 µL/min and 3.2 µL/min, respectively. In addition, the t1/2 in data set [7] and in data set [12] was over 24 h throughout. In data set [8], the remaining at 24 h, 1 µM is over 90%. In addition, in data set [9], the Microsomal intrinsic clearance is 5.8 µL/min. Further, in data set [10], the solubility thermodynamic at 72 h stood at 9.5 µM (≈ 3.26 µg/mL). In addition, in [11], the “intrinsic clearance per mg protein” value was found to be 22 µL/min. The outcome in the data set on Hepatitis B virus [1] was Active. This compound also registered a F in data set [2] of 25%. Also, the PPB in [14] was 82%; in [16], 89%.

The values are drawn from ChEMBL document CHEMBL4411305, “5-Aminothiophene-2,4-dicarboxamide analogues as hepatitis B virus capsid assembly effectors” (Eur J Med Chem, 2019).
